28 molecules from ChEMBL document CHEMBL1125363, “Novel piperidine sigma receptor ligands as potential antipsychotic drugs” (J Med Chem, 1992) can be followed below.

For experiment [1], the target named is Sigma non-opioid intracellular receptor 1 (Mus musculus, UniProt O55242). The experiment is described as follows: In vitro binding affinity for the mouse sigma opioid receptor.
The species named for experiment [2] is Mus musculus. The experiment is described as follows: Oral potency tested by using anti-mescaline test. In kind it is functional. An outline of the steps:
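Mice; mescaline was given to evoke hallucinogen-type behaviour, and the test compound was dosed orally to antagonise it. Potency is the ED50 in mg/kg po. Some ED50s are the average of three measurements.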

The species entered for a further experiment is Rattus norvegicus. The experiment is described as follows: Oral potency tested using 5HTP induced head twitch test. Format: functional.
The species named for experiment [3] is Mus musculus. The experiment is described as follows: Oral potency tested using apomorphine induced climbing test. In kind it is functional.
For experiment [4], the target named is Serotonin 2 (5-HT2) receptor (Mus musculus, UniProt Q02152+P34968+P35363). The experiment is described as follows: In vitro binding affinity for serotonin 5-hydroxytryptamine (5-HT) 2 receptors. In kind it is protein assay.
A short description of experiment [5]: Oral potency by using Anti aggression test. Format: functional. An outline of the steps:
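Mice were held in prolonged isolation, then exposed to intruders. The aggressive response was scored after oral dosing of the test compound. Potency is the ED50 in mg/kg po.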

The target in another experiment is D(2) dopamine receptor (Mus musculus, UniProt P61168). The experiment is described as follows: In vitro binding affinity towards dopamine receptor D2.
The species named for experiment [6] is Mus musculus. The experiment is described as follows: Potency was tested using Anti mescaline test(Intra peritoneal). Format: functional. In a few lines:
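Mouse mescaline-antagonism test with the test compound given intraperitoneally. Read-out is the ED50 in mg/kg ip.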

The species entered for experiment [7] is Mus musculus. The experiment is described as follows: Oral potency by using Anti aggression test.

Sigma non-opioid intracellular receptor 1, sequence (O55242 whole entry): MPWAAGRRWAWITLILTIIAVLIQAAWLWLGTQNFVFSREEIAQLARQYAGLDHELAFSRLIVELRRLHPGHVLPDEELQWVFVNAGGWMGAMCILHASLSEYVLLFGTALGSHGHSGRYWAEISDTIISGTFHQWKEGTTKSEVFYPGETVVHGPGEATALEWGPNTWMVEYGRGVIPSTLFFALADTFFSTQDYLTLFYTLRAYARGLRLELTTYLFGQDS
D(2) dopamine receptor, sequence (P61168 whole entry): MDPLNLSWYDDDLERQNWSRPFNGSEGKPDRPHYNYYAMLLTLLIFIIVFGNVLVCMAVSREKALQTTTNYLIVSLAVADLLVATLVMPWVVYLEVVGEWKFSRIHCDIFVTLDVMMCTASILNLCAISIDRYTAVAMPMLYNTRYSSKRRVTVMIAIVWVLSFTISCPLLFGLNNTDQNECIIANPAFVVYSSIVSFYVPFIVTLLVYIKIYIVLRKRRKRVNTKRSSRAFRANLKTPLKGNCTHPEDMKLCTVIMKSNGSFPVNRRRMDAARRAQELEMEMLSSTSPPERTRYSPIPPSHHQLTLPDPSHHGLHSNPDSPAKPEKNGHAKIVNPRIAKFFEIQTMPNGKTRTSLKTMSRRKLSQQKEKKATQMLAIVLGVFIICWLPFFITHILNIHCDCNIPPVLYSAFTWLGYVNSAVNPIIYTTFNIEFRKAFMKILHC

Regarding `O.O=[N+]([O-])c1ccc(OCC2CCN(CC3CC3)CC2)cc1`, the Ki in experiment [1] turned out to be 13 nM; in [4], 215 nM. Besides, the ED50 was 0.85 mg/kg in the experiment filed under Mus musculus [2], more than 10 mg/kg in the experiment listed under Rattus norvegicus, more than 30 mg/kg in the experiment listed under Mus musculus [3] and 1.4 mg/kg in [5]. In addition, the IC50 at D(2) dopamine receptor was more than 10000 nM.
For `O=C(CC1CCN(Cc2ccc(F)cc2)CC1)c1ccc(F)cc1`, the Ki in [1] was 3 nM; in experiment [4], 26 nM. Moreover, the ED50 in the experiment listed under Mus musculus [2] is 4.5 mg/kg; in the experiment listed under Rattus norvegicus, less than 10 mg/kg; in the experiment listed under Mus musculus [3], less than 10 mg/kg; in experiment [5], 4.5 mg/kg. Also, on D(2) dopamine receptor, the IC50 amounted to 608 nM.
Consider `O.O=C(O)/C=C\C(=O)O.c1ccc(CN2CCC(COCc3ccc(-c4ccccc4)cc3)CC2)cc1`, for which the ED50 in the experiment listed under Mus musculus [6] stood at 10 mg/kg. For the same molecule, the Ki in experiment [1] was found to be 20 nM; in experiment [4], 47 nM. For the same molecule, the IC50 at D(2) dopamine receptor came to 1850 nM.
For `O.c1ccc2cc(OCC3CCN(CC4CC4)CC3)ccc2c1` the same measures were more than 10 mg/kg, 5 nM, more than 100 nM and 2960 nM.
On to `O.c1ccc(-c2ccc(OCC3CCN(CC4CC4)CC3)cc2)cc1`, for which the values for the Ki in experiment [1] and in experiment [4] were 12 nM and more than 10000 nM, respectively. Besides, the ED50 in the experiment listed under Mus musculus [2] was 7.5 mg/kg; in the experiment listed under Rattus norvegicus, more than 30 mg/kg; in the experiment listed under Mus musculus [3], more than 30 mg/kg; in experiment [5], 30 mg/kg. Further, the IC50 at D(2) dopamine receptor is more than 10000 nM.
Consider `Fc1ccc(OCC2CCN(CC3CC3)CC2)cc1`, for which the inhibition constant Ki in experiment [1] was determined as 2 nM; in [4], 9 nM. In addition, the ED50 was 2.9 mg/kg in the experiment listed under Mus musculus [2], 10 mg/kg in the experiment filed under Rattus norvegicus, more than 30 mg/kg in the experiment listed under Mus musculus [3] and 12 mg/kg in [5]. The IC50 on D(2) dopamine receptor was determined as 381 nM.
Take `O.O=C(Cc1ccc(F)cc1)C1CCN(Cc2ccncc2)CC1.O=C(O)/C=C\C(=O)O`: the Ki was 7 nM in [1] and 1705 nM in experiment [4]. For the same molecule, the ED50 in the experiment listed under Mus musculus [2] is 10 mg/kg; in the experiment listed under Rattus norvegicus it was 28 mg/kg; in experiment [5], 38 mg/kg. This molecule also had an IC50 on D(2) dopamine receptor of more than 10000 nM.
In turn, `O=C(O)/C=C\C(=O)O.c1ccc(CCCOCC2CCN(Cc3ccccc3)CC2)cc1` yielded an ED50 in the experiment filed under Mus musculus [6] of less than 10 mg/kg. In addition, the results for the Ki in experiment [1] and in [4] were 3.2 nM and 260 nM, respectively. The molecule also returned a 50% inhibitory concentration (IC50) on D(2) dopamine receptor of 839 nM.
`Fc1ccc(OCC2CCN(CCC3CC3)CC2)cc1.O=C(O)/C=C/C(=O)O` came in with a Ki in experiment [1] of 3 nM. The results for the median effective dose (ED50) (in the experiment listed under Mus musculus [2]; in the experiment filed under Rattus norvegicus; in [5]) were 3.1 mg/kg, less than 10 mg/kg and 4.5 mg/kg, respectively. Besides, on D(2) dopamine receptor, the half-maximal inhibitory concentration (IC50) was 428 nM.
For `CN(C)c1cccc(OCC2CCN(CC3CC3)CC2)c1.O`, the 50% effective dose (ED50) in the experiment filed under Mus musculus [6] is less than 10 mg/kg. Besides, the values for the inhibitory constant (Ki) in [1] and in experiment [4] were 5 nM and 1158 nM, respectively. In addition, the IC50 on D(2) dopamine receptor is 7330 nM.
In the case of `N#Cc1ccc(OCC2CCN(CC3CC3)CC2)cc1`, the Ki in [1] was 10 nM; in [4], 2818 nM. Moreover, the ED50 was 1.7 mg/kg in the experiment listed under Mus musculus [2], 29 mg/kg in the experiment listed under Rattus norvegicus and 2.6 mg/kg in [5]. The same molecule displayed an IC50 at D(2) dopamine receptor of more than 10000 nM.
Take `Cl.Clc1ccc(OCC2CCN(CC3CC3)CC2)cc1`: the results for the Ki in experiment [1] and in experiment [4] were 4 nM and 40 nM, respectively. The ED50 in the experiment filed under Mus musculus [2] is 4.4 mg/kg; in the experiment listed under Rattus norvegicus it was 27 mg/kg; in the experiment listed under Mus musculus [3], more than 30 mg/kg; in experiment [5], 26 mg/kg. The molecule also had an IC50 at D(2) dopamine receptor of more than 10000 nM.
As for `Cl.Fc1ccc(OCC2CCN(Cc3ccccc3)CC2)cc1.O`, the figures for the Ki in experiment [1] and in experiment [4] were 2 nM and 28 nM, respectively. For the same molecule, the figures for the ED50 (in the experiment filed under Mus musculus [2]; in the experiment filed under Mus musculus [3]; in experiment [5]) were 4 mg/kg, more than 30 mg/kg and 8.2 mg/kg, respectively. Moreover, the IC50 at D(2) dopamine receptor came out at 870 nM.
The molecule `CC(C)(C)c1ccc(COCCC2CCN(Cc3ccccc3)CC2)cc1.Cl` had an ED50 in the experiment listed under Mus musculus [6] of more than 10 mg/kg. In addition, the results for the inhibition constant (Ki) in [1] and in [4] were 4.5 nM and 939 nM, respectively. The IC50 on D(2) dopamine receptor was determined as 6750 nM.
The molecule `Cl.Fc1ccc(COCC2CCN(Cc3ccc(Cl)cc3)CC2)cc1` returned an ED50 in the experiment filed under Mus musculus [6] of less than 10 mg/kg. The Ki is 2 nM in experiment [1] and 281 nM in experiment [4].
As to `Cl.Clc1ccc(OCC2CCN(Cc3ccccc3)CC2)cc1`, the Ki was found to be 8.3 nM in experiment [1] and 137 nM in experiment [4]. The ED50 was 8 mg/kg in the experiment filed under Mus musculus [2], more than 10 mg/kg in the experiment listed under Rattus norvegicus and 10 mg/kg in experiment [5]. The IC50 on D(2) dopamine receptor came to 4210 nM.
In the experiment listed under Mus musculus [6], `Cl.Fc1ccc(COCC2CCN(Cc3ccc4ccccc4c3)CC2)cc1` gave an ED50 of more than 10 mg/kg. In [4], the inhibition constant (Ki) came out at 251 nM. The IC50 on D(2) dopamine receptor turned out to be 305 nM.
`Cl.c1ccc(CCCCCOCC2CCN(Cc3ccccc3)CC2)cc1` gave an ED50 in the experiment listed under Mus musculus [6] of more than 10 mg/kg. Besides, the results for the Ki in experiment [1] and in experiment [4] were 26 nM and 186 nM, respectively. Further, at D(2) dopamine receptor, the concentration for half-maximal inhibition (IC50) was found to be 1850 nM.
For `Cl.c1ccc(CN2CCC(COc3ccc4ccccc4n3)CC2)cc1` the same measures were less than 10 mg/kg, 5.6 nM, 311 nM and 6300 nM.
As to `Br.COc1ccc(C(=O)CC2CCN(CC3CC3)CC2)cc1`, in the experiment listed under Mus musculus [6], the ED50 was more than 10 mg/kg. The Ki came out at 55 nM in experiment [1] and 1883 nM in [4]. On D(2) dopamine receptor, this molecule returned a half-inhibitory concentration (IC50) of 1800 nM.
For `Cl.c1ccc(COCC2CCN(Cc3ccccc3)CC2)cc1`, in that order: more than 10 mg/kg, 4 nM, more than 1000 nM and more than 10000 nM.
For `Cl.c1ccc(CN2CCC(COC3CCCCC3)CC2)cc1` the same measures were less than 10 mg/kg, 2 nM, 1363 nM and more than 10000 nM.
In the case of `Cl.O.OC(Cc1ccc(F)cc1)C1CCN(Cc2ccccc2)CC1` (configuration not stated), the Ki in experiment [1] amounted to 3 nM; in experiment [4], 360 nM. The ED50 in the experiment filed under Mus musculus [2] is 5 mg/kg; in the experiment listed under Mus musculus [3] it was more than 30 mg/kg; in [5], more than 30 mg/kg. In addition, the IC50 on D(2) dopamine receptor came out at 789 nM.
Take `Cl.Fc1ccc(COCC2CCN(Cc3ccc(-c4ccccc4)cc3)CC2)cc1`: the ED50 in the experiment filed under Mus musculus [6] was more than 10 mg/kg. In addition, the Ki in experiment [1] is 14 nM; in [4] it was more than 1000 nM. The molecule also displayed a 50% inhibitory concentration (IC50) at D(2) dopamine receptor of 818 nM.
`Cl.c1ccc(CCCCOCC2CCN(Cc3ccccc3)CC2)cc1`: in the experiment listed under Mus musculus [6], the ED50 is more than 10 mg/kg. The figures for the Ki in experiment [1] and in experiment [4] were 2 nM and 224 nM, respectively. In addition, the IC50 at D(2) dopamine receptor was determined as 4340 nM.
Consider `Cl.OC(CC1CCN(Cc2ccccc2)CC1)c1ccc(F)cc1` (configuration not stated), for which the Ki worked out at 8 nM in [1] and 323 nM in [4]. Further, the ED50 in the experiment filed under Mus musculus [2] was 5 mg/kg; in the experiment filed under Rattus norvegicus, 6.8 mg/kg; in the experiment listed under Mus musculus [3] it was more than 30 mg/kg; in [5] it was 32 mg/kg. The same molecule gave an IC50 at D(2) dopamine receptor of 5660 nM.
As to `Cl.Fc1ccc(OCC2CCN(CCc3ccc(Cl)cc3)CC2)cc1`, the figures for the Ki in experiment [1] and in experiment [4] were 5 nM and 26 nM, respectively. Also, the ED50 in the experiment listed under Mus musculus [2] is 1.7 mg/kg; in the experiment listed under Rattus norvegicus it was more than 10 mg/kg; in experiment [5], 10 mg/kg. At D(2) dopamine receptor, this molecule showed an IC50 of 368 nM.
Consider `C[C@@H]1CN(CCCn2c3ccccc3c3ccccc32)C[C@H](C)N1` [RIMCAZOLE], for which the Ki was 820 nM in experiment [1] and 2842 nM in experiment [4]. For the same molecule, the ED50 was 22 mg/kg in the experiment filed under Mus musculus [2], 48 mg/kg in the experiment filed under Mus musculus [7] and more than 90 mg/kg in the experiment filed under Mus musculus [3].
